From ChEMBL document CHEMBL1137654, “Activity of an antimicrobial peptide mimetic against planktonic and biofilm cultures of oral pathogens” (2007)
In brackets after ≈: the same amount, converted by molar mass. Each block holds one compound with its values, some of them ahead of it. Activity calls are given as the source filed them. No cut-off for these calls is given here.

Key:
Actinomyces viscosus [1] = assay: Antibacterial activity against Actinomyces viscosus after 18 to 24 hrs; assay type: functional
Outline: (§1)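 Exponential-phase overnight culture in the organism's growth medium, adjusted to 4.5 × 10⁵ CFU/ml and added to serial compound dilutions in 96-well plates; 37°C for 18 to 24 h in a humidified container. MIC = lowest concentration preventing visible turbidity. Triplicate.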

Candida dubliniensis = assay: Antifungal activity against Candida dubliniensis NCPF3949 after 24 hrs by broth microdilution assay; assay type: functional; conditions: NCPF3949, 24 h
Outline: (§2)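 CLSI M27-A2 broth microdilution. Colonies from 24-h YPD agar culture suspended in 0.85% saline, set to 0.5 McFarland (OD 530 nm). Final inoculum 0.5–2.5 × 10³ CFU/ml in RPMI 1640 + 0.165 M MOPS pH 7.0. DMSO stock diluted to final 0.016–16 μg/ml. 35°C, visual read at 24 h against the drug-free well. Duplicate.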

Candida albicans [2] = assay: Antifungal activity against Candida albicans 44 after 24 hrs by broth microdilution assay; assay type: functional; conditions: Candida albicans, 44, 24 h; outline: as §2
Candida albicans [3] = assay: Antifungal activity against Candida albicans M70 after 24 hrs by broth microdilution assay; assay type: functional; conditions: M70, 24 h; outline: as §2
Staphylococcus aureus [4] = assay: Antibacterial activity against Staphylococcus aureus ATCC 27660 after 24 to 48 hrs; assay type: functional
Outline: (§3)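 MBC: wells at the MIC plus one dilution above and below plated on agar; after 24 to 48 h growth, MBC = lowest concentration giving no visible growth on the agar surface.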

Streptococcus mutans [5] = assay: Antibacterial activity against Streptococcus mutans ATCC 33402 after 24 to 48 hrs; assay type: functional; outline: as §3
Porphyromonas gingivalis [6] = assay: Antibacterial activity against Porphyromonas gingivalis ATCC 53978 after 24 to 48 hrs; assay type: functional
Outline: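 P. gingivalis MBC, anaerobic, from MIC plates run in cooked meat medium and TSB: the MIC well and one dilution above and below plated; lowest concentration with no visible agar growth after 24 to 48 h.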

Streptococcus mutans [7] = assay: Antibacterial activity against Streptococcus mutans ATCC 33402 assessed as inhibition of biofilm formation at >1 ug/ml in presence of 1% sucrose by crystal violet staining; assay type: functional, organism-based
Porphyromonas gingivalis [8] = assay: Antibacterial activity against Porphyromonas gingivalis ATCC 53978 after 18 to 24 hrs; assay type: functional
Outline: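 P. gingivalis maintained in cooked meat medium with glucose, hemin and vitamin K at 37°C, anaerobic. MIC run in both cooked meat medium and TSB: 4.5 × 10⁵ CFU/ml with serial dilutions, 18 to 24 h, lowest concentration without visible turbidity. Triplicate.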

Streptococcus mutans [9] = assay: Antibacterial activity against Streptococcus mutans ATCC 33402 biofilms assessed as log reduction of viable bacteria at 50 ug/ml; assay type: functional
Outline: (§4)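 1 × 10⁵ CFU grown 2 days in BHI + 1% sucrose, then compound added for 24 h. Biofilms washed with PBS, disrupted by sonication (30 s) in 2 ml PBS, serially diluted and plated on mitis agar for viable counts.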

Pichia kudriavzevii = assay: Antifungal activity against Candida krusei ATCC 6258 after 24 hrs by broth microdilution assay; assay type: functional; conditions: ATCC 6258, 24 h; outline: as §2
Nakaseomyces glabratus = assay: Antifungal activity against Candida glabrata ATCC 90030 after 24 hrs by broth microdilution assay; assay type: functional; conditions: ATCC 90030, 24 h; outline: as §2
Streptococcus mutans [10] = assay: Antibacterial activity against Streptococcus mutans isolate N32 after 24 to 48 hrs; assay type: functional; outline: as §3
Streptococcus mutans [11] = assay: Antibacterial activity against Streptococcus mutans ATCC 33402 biofilms assessed as inhibition of adherent biomass growth at >2.5 ug/ml in presence of 1% sucrose by crystal violet staining; assay type: functional, organism-based
Outline: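 1 × 10⁵ CFU seeded in 96-well plates in BHI + 1% sucrose to form a biofilm, then exposed to increasing concentrations. After PBS washes to remove planktonic cells, methanol fixation and crystal violet staining, absorbance read at 595 nm. Reported as change from day-2 cultures before compound addition. Triplicate; SD.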

Streptococcus mutans [12] = assay: Antibacterial activity against Streptococcus mutans isolate N32 after 18 to 24 hrs; assay type: functional; outline: as §1
Actinomyces viscosus [13] = assay: Antibacterial activity against Actinomyces viscosus after 24 to 48 hrs; assay type: functional; outline: as §3
Streptococcus mutans [14] = assay: Antibacterial activity against Streptococcus mutans ATCC 33402 assessed as log cell killing at MIC after 1 hr by time kill study; assay type: functional, organism-based
Streptococcus mutans [15] = assay: Antibacterial activity against Streptococcus mutans ATCC 33402 after 18 to 24 hrs; assay type: functional; outline: as §1
Nucleic Acid [16] = assay: Binding affinity to single stranded AT-rich oligonucleotide assessed as retardation of oligonucleotide movement by agarose gel electrophoresis; assay type: nucleic-acid assay
Streptococcus mutans [17] = assay: Antibacterial activity against Streptococcus mutans ATCC 33402 in presence of 50% human saliva; assay type: functional
Streptococcus mutans [18] = assay: Antibacterial activity against Streptococcus mutans ATCC 33402 in presence of 30 nM single stranded DNA; assay type: functional, organism-based
Streptococcus mutans [19] = assay: Antibacterial activity against Streptococcus mutans ATCC 33402 in presence of 10% human saliva; assay type: functional
Candida parapsilosis = assay: Antifungal activity against Candida parapsilosis ATCC 22019 after 24 hrs by broth microdilution assay; assay type: functional; conditions: Lodderomyces parapsilosis, ATCC 22019, 24 h; outline: as §2
Candida albicans [20] = assay: Antifungal activity against Candida albicans ATCC 90028 after 24 hrs by broth microdilution assay; assay type: functional; conditions: ATCC 90028, 24 h; outline: as §2
[21] = system: Aggregatibacter actinomycetemcomitans; assay: Antibacterial activity against Actinobacillus actinomycetemcommitans CU1000 after 24 to 48 hrs; assay type: functional; outline: as §3
Streptococcus mutans [22] = assay: Antibacterial activity against Streptococcus mutans isolate N43 after 24 to 48 hrs; assay type: functional; outline: as §3
Streptococcus mutans [23] = assay: Antibacterial activity against Streptococcus mutans ATCC 33402 assessed as log cell killing at 10 times MIC within 1 minute by time kill study; assay type: functional
[24] = system: Aggregatibacter actinomycetemcomitans; assay: Antibacterial activity against Actinobacillus actinomycetemcommitans CU1000 after 18 to 24 hrs; assay type: functional; outline: as §1
Streptococcus mutans [25] = assay: Antibacterial activity against Streptococcus mutans ATCC 33402 biofilms assessed as bacterial dead cells at 50 ug/ml after 24 hrs by fluorescence confocal microscopy; assay type: functional, organism-based
Outline: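 2-day sucrose biofilms treated 24 h with 0 or 50 μg/ml, washed three times with PBS, stained 15 min in the dark with LIVE/DEAD dye diluted 1:1,000, washed once. Imaged by confocal laser scanning microscopy at 488 and 543 nm, side and top views.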

Nucleic Acid [26] = assay: Binding affinity to single stranded GC-rich oligonucleotide assessed as retardation of oligonucleotide movement by agarose gel electrophoresis; assay type: nucleic-acid assay
Staphylococcus aureus [27] = assay: Antibacterial activity against Staphylococcus aureus ATCC 27660 after 18 to 24 hrs; assay type: functional; outline: as §1
Candida tropicalis = assay: Antifungal activity against Candida tropicalis ATCC 750 after 24 hrs by broth microdilution assay; assay type: functional; conditions: ATCC 750, 24 h; outline: as §2
Streptococcus mutans [28] = assay: Antibacterial activity against Streptococcus mutans ATCC 33402 in presence of 25% human saliva; assay type: functional
Streptococcus mutans [29] = assay: Antibacterial activity against Streptococcus mutans isolate N43 after 18 to 24 hrs; assay type: functional; outline: as §1
RAW264.7 [30] = assay: Inhibition of Pseudomonas aeruginosa LPS-induced TNFalpha production in mouse RAW264.7 cells at 9.5 nM after 6 hrs by ELISA; assay type: functional, cell-based
Outline: (§5)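 RAW 264.7 macrophages plated overnight at 1 × 10⁶ cells/well, then stimulated with 100 ng/ml LPS together with test agent for 6 h at 37°C. TNF-α in the medium measured by mouse TNF-α ELISA. Triplicate; SE; t test.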

Nucleic Acid [31] = assay: Binding affinity to double stranded DNA retardation of oligonucleotide movement by agarose gel electrophoresis; assay type: nucleic-acid assay
Streptococcus mutans [32] = assay: Antibacterial activity against Streptococcus mutans ATCC 33402 biofilms assessed as log reduction of viable bacteria at 500 ug/ml; assay type: functional, organism-based; outline: as §4
RAW264.7 [33] = assay: Inhibition of Pseudomonas aeruginosa LPS-induced TNFalpha production in mouse RAW264.7 cells at 7 nM after 6 hrs by ELISA; assay type: functional, cell-based; outline: as §5

MIC (Actinomyces viscosus [1]): 0.8 µg/mL (≈ 1.53 µM)
MIC (Candida dubliniensis): 1 µg/mL (≈ 1.91 µM)
MIC (Candida albicans [2]): 0.5 µg/mL (≈ 0.957 µM)
MIC (Candida albicans [3]): 0.5 µg/mL (≈ 0.957 µM)
MIC (Porphyromonas gingivalis [8]): 2.5 µg/mL (≈ 4.79 µM)
MIC (Pichia kudriavzevii): 1 µg/mL (≈ 1.91 µM)
MIC (Nakaseomyces glabratus): 1 µg/mL (≈ 1.91 µM)
MIC (Streptococcus mutans [12]): 0.5 µg/mL (≈ 0.957 µM)
MIC (Streptococcus mutans [15]): 0.5 µg/mL (≈ 0.957 µM)
Activity (Nucleic Acid [16]): Active
MIC (Streptococcus mutans [17]): 0.5 µg/mL
MIC (Streptococcus mutans [19]): 1 µg/mL
MIC (Candida parapsilosis): 1 µg/mL (≈ 1.91 µM)
MIC (Candida albicans [20]): 1 µg/mL (≈ 1.91 µM)
MIC [24]: 0.4 µg/mL (≈ 0.766 µM)
Activity (Nucleic Acid [26]): Active
MIC (Staphylococcus aureus [27]): 0.25 µg/mL (≈ 0.479 µM)
MIC (Candida tropicalis): 1 µg/mL (≈ 1.91 µM)
MIC (Streptococcus mutans [28]): 1 µg/mL
MIC (Streptococcus mutans [29]): 0.5 µg/mL (≈ 0.957 µM)
Activity (Nucleic Acid [31]): Active
Compound: NCCc1cc(Br)cc(C#Cc2cccc(C#Cc3cc(Br)cc(CCN)c3)c2)c1
MFC (Candida dubliniensis): 2 µg/mL (≈ 3.83 µM)
MFC (Candida albicans [2]): 1 µg/mL (≈ 1.91 µM)
MFC (Candida albicans [3]): 1 µg/mL (≈ 1.91 µM)
MBC (Staphylococcus aureus [4]): 0.8 µg/mL (≈ 1.53 µM)
MBC (Streptococcus mutans [5]): 1.25 µg/mL (≈ 2.39 µM)
MBC (Porphyromonas gingivalis [6]): 2.5 µg/mL (≈ 4.79 µM)
Activity (Streptococcus mutans [7]): Active
Activity (Streptococcus mutans [9]): 3
MFC (Pichia kudriavzevii): 2 µg/mL (≈ 3.83 µM)
MFC (Nakaseomyces glabratus): 2 µg/mL (≈ 3.83 µM)
MBC (Streptococcus mutans [10]): 1.25 µg/mL (≈ 2.39 µM)
Activity (Streptococcus mutans [11]): Active
MBC (Actinomyces viscosus [13]): 1.5 µg/mL (≈ 2.87 µM)
Activity (Streptococcus mutans [14]): Active
Activity (Streptococcus mutans [18]): Active
MFC (Candida parapsilosis): 2 µg/mL (≈ 3.83 µM)
MFC (Candida albicans [20]): 2 µg/mL (≈ 3.83 µM)
MBC [21]: 1.5 µg/mL (≈ 2.87 µM)
MBC (Streptococcus mutans [22]): 1.25 µg/mL (≈ 2.39 µM)
Activity (Streptococcus mutans [23]): >2
Activity (Streptococcus mutans [25]): Active
MFC (Candida tropicalis): 2 µg/mL (≈ 3.83 µM)
Activity (RAW264.7 [30]): Active

Compound: CN(C)[C@@H]1C(O)=C(C(N)=O)C(=O)[C@@]2(O)C(O)=C3C(=O)c4c(O)cccc4[C@@](C)(O)[C@H]3C[C@@H]12
Activity (Streptococcus mutans [32]): Active

Compound: POLYMYXIN B
Activity (RAW264.7 [33]): Active
